Experimental data: paper PMC2864154 (Biochemical pharmacology, 2010)
Read-outs that look alike come from different tables or passages of the source.

Tests used:
P2Y1 receptor = P2Y1 receptor (Mus musculus, UniProt P49650); assay: Competition binding against [125I]MRS2500 in MIN6 cell membranes
MIN6 cells [1] = assay: Insulin secretion assay; assay type: cell-based, mouse; conditions: for EC50: read-out: EC50 insulin secretion, 1 h, n=3
In short: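 Cells were seeded at 40,000/well and cultured 48 h in DMEM at 37°C, then preincubated 1 h in KRBB with 3.3 mM glucose and 0.3% albumin. Secretion was stimulated 1 h at 37°C in KRBB with 16.7 mM glucose (or a glucose series) ± agonist, with or without P2Y1/P2Y13 antagonists (30 μM) or a P2Y6 antagonist (10 μM). Insulin was measured by ELISA against a mouse insulin standard; n=3.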

MIN6 cells [2] = assay: Inositol phosphate; assay type: cell-based, mouse; conditions: read-out: EC50 accumulation of intracellular IP3; 30 min at 37°C, 20 mM lithium chloride, n=3
In short: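 MIN6 cells were grown to 80% confluence with myo-[3H]-inositol (2 μCi/ml) for 48 h. They were then exposed to P2Y ligand or buffer with 20 mM LiCl for 30 min at 37°C. The reaction was stopped with cold 20 mM formic acid, and supernatants were neutralized with NH4OH. Samples went through AG1-X8 anion exchange, with total IP3 eluted by 1 M ammonium formate/0.1 M formic acid and counted by scintillation; n=3.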

MIN6 cells [3] = assay: TNF-α induced apoptosis, HO342/PI nuclei staining, fluorescence microscopy; assay type: cell-based, mouse; conditions: TNF-α 50 ng/ml; for nuclei/cells double stained with HO342 and PI: agonist 10 μM where present
In short: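 MIN6 cells were grown 48 h on coverslips, then moved to DMEM with 5% FBS. Cells were pretreated 30 min with 10 μM agonist, which stayed present, then given TNF-α 50 ng/ml (16 h per methods; legend gives staining after 24 h); PBS alone was the negative control. Staining used PI 10 μg/ml plus HO342 20 μg/ml for 10 min, viewed by fluorescence microscopy at 365 nm excitation. Condensed or fragmented blue, pink or red nuclei were scored apoptotic.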

MIN6 cells [4] = assay: TNF-α induced apoptosis, PI flow cytometry; assay type: cell-based, mouse; conditions: TNF-α 50 ng/ml, 24 h; for cell death (sub-G1 peak): agonist pretreatment where present
In short: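 Cells were grown in 6-well plates, pretreated with agonist (10 μM, 30 min, kept present), and exposed to TNF-α 50 ng/ml. At 24 h after induction, cells were trypsinized, stained with PI (10 μg/ml) for 30 min, and analyzed by flow cytometry. Cell death was scored as the percentage of cells with sub-G1 DNA content.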

P2Y2 = conditions: read-out: EC50 PLC activation; P2Y2, transfected astrocytoma cells; cited from earlier work
P2Y4 = conditions: read-out: EC50 PLC activation; P2Y4, transfected astrocytoma cells; cited from earlier work
P2Y6 = conditions: read-out: EC50 PLC activation; P2Y6, transfected astrocytoma cells; cited from earlier work
mouse P2Y1 receptor = mouse P2Y1 receptor (Mus musculus, UniProt P49650); assay: Saturation binding of [125I]MRS2500 in MIN6 cell membranes; conditions: n=3
Sequence of mouse P2Y1 receptor (P49650 whole entry): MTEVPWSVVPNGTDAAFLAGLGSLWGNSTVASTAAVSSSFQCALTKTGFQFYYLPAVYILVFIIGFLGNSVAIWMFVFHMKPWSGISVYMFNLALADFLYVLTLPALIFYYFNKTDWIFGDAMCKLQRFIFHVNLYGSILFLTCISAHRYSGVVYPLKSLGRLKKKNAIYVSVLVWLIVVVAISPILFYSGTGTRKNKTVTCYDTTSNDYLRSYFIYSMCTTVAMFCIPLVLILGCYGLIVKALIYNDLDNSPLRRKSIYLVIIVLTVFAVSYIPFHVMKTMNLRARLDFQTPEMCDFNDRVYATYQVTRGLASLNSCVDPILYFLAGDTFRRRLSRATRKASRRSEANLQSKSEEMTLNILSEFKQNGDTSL
In short: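 Membranes came from MIN6 cells at 80% confluence: homogenized, cleared at 100 × g for 5 min, Polytron-homogenized in 50 mM Tris-HCl pH 7.4, and pelleted at 20,000 × g for 20 min at 4°C. They were incubated with 0.2–7.2 nM [125I]MRS2500 in 50 mM Tris, MgCl2, pH 7.4, for 60 min at 4°C. Nonspecific binding used 10 μM unlabelled ligand. Bound ligand was collected on GF/B filters; Bmax was expressed per mg protein (BCA) and KD from saturation/Scatchard analysis; n=3.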

[5] = against [125I]MRS2500, MIN6 cell membranes, mean ± s.e.m. of three experiments

Sequence of P2Y1 receptor (P49650 whole entry): as above

Nc1ncnc2c1ncn2[C@@H]1O[C@H](COP(=O)(O)OP(=O)(O)O)[C@@H](O)[C@H]1O [ADP]
Ki (P2Y1 receptor; [5]): 335 ± 3.9 nM | effect on insulin release (MIN6 cells [1]; agonist 10 μM, 16.7 mM glucose): stimulated insulin release | concentration at which insulin secretion was maximal (MIN6 cells [1]; concentration response studies, 16.7 mM glucose): 10 µM

CNc1ncnc2c1ncn2[C@H]1C[C@H](OP(=O)(O)O)[C@@H](COP(=O)(O)O)O1 [MRS2179, N^6-methyl-2′-deoxyadenosine-3′,5′-bisphosphate]
Ki (P2Y1 receptor): 49.8 ± 0.23 nM

CNc1nc(Cl)nc2c1ncn2[C@H]1C[C@H](OP(=O)(O)O)[C@]2(COP(=O)(O)O)C[C@H]12 [MRS2279, 2-chloro-N^6-methyl-(N)-methanocarba-2′-deoxyadenosine-3′,5′-bisphosphate]
Ki (P2Y1 receptor; [5]): 6.86 ± 0.12 nM

CSc1nc(N)c2ncn(C3CC(O)C4(COP(=O)(O)OP(=O)(O)O)CC34)c2n1 (stereo not drawn) [MRS2365, (N)-methanocarba-2′-deoxy-2-methylthio-adenosine-5′-diphosphate]
EC50 (MIN6 cells [1]; 16.7 mM glucose): 25.8 ± 5.6 nM

CNc1nc(I)nc2c1ncn2[C@H]1C[C@H](OP(=O)(O)O)[C@]2(COP(=O)(O)O)C[C@H]12 [MRS2500, 2-iodo-N^6-methyl-(N)-methanocarba-2′-deoxyadenosine-3′,5′-bisphosphate]
Ki (P2Y1 receptor; [5]): 2.92 ± 0.21 nM

S=C=Nc1cccc(NC(=S)NCCCCNC(=S)Nc2cccc(N=C=S)c2)c1 [MRS2578]
effect of antagonist on insulin secretion induced by Up3U (MIN6 cells [1]; antagonist 10 μM, Up3U 10 μM): significantly blocked

O=c1ccn([C@@H]2O[C@H](COP(=O)(O)OP(=O)(O)OP(=O)(O)OC[C@@H]3O[C@@H](n4ccc(=O)[nH]c4=O)C(O)[C@@H]3O)[C@H](O)C2O)c(=O)[nH]1 (stereo partly drawn) [Up3U, P^1,P^4-di(uridine 5′-)triphosphate]
effect on insulin secretion at low glucose (MIN6 cells [1]; 3.3 mM glucose, data not shown): did not show any significant effect | increase in insulin secretion compared with glucose alone (MIN6 cells [1]; agonist 10 μM, 35 mM glucose): 2 fold | EC50 (MIN6 cells [1]; 16.7 mM glucose): 30.7 ± 12.7 nM | EC50 (MIN6 cells [2]): 29 ± 7.3 nM | cells homogeneously stained only with HO342 (MIN6 cells [3]; agonist 10 μM): more than 80% | cytoprotection against TNF-α induced apoptosis (microscopy) (MIN6 cells [3]; agonist 10 μM pretreatment): significant cytoprotection | nuclei/cells double stained with HO342 and PI (MIN6 cells [3]): ~ 10% | reduction of cell death compared to TNF-α alone (MIN6 cells [4]; agonist pretreatment): significant reduction in cell death | cell death (sub-G1 peak) (MIN6 cells [4]): 25% | EC50 (P2Y2): 1310 ± 210 nM | EC50 (P2Y4): 870 ± 110 nM | EC50 (P2Y6): 270 ± 70 nM

CNc1nc(I)nc2c1ncn2[C@H]1C[C@H](OP(=O)(O)O)[C@]2(COP(=O)(O)O)C[C@H]12 [[^125I]MRS2500]
Bmax (mouse P2Y1 receptor): 307±22 fmol receptor per mg protein | Kd (mouse P2Y1 receptor; saturation binding, 60 min at 4° C): 4.74 ± 0.47 nM

TNF-α
nuclei/cells double stained with HO342 and PI (MIN6 cells [3]): 30-40% | cell death (sub-G1 peak) (MIN6 cells [4]): 54%
